Measurements from ChEMBL document CHEMBL1154321, “Benzoxazole piperidines as selective and potent somatostatin receptor subtype 5 antagonists” (Bioorg Med Chem Lett, 2009).
≈ marks a conversion by molar mass, not a printed value.

Experiments:
[1] = Solubility in phosphate buffer at pH 6.5 by lyophilization solubility assay; format: physicochemical
In short: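 Lyophilized DMSO stock solutions redissolved in 50 mM phosphate buffer, pH 6.5; solubility read spectrophotometrically.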

[2] = molecular target: Somatostatin receptor type 1 (Homo sapiens, UniProt P30872); test: Displacement of SST14 from human recombinant SST1 receptor
Sequence of Somatostatin receptor type 1 (P30872 whole entry): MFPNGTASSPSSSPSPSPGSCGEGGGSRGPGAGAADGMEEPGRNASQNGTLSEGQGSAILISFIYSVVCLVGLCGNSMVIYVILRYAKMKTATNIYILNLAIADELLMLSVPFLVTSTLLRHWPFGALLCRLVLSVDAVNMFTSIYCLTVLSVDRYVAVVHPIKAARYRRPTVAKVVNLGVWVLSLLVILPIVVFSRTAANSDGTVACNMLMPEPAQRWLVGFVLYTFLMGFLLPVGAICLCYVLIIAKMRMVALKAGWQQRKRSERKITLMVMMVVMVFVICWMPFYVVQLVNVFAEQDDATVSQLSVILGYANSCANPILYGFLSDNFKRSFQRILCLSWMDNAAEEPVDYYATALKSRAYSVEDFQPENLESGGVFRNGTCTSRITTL
In short: (§1)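 Membranes prepared by sonication from cells expressing the SST receptor subtype, incubated with radiolabeled 11-Tyr SST-14 tracer and test compound at varying concentrations; non-labeled SST-14 defined non-specific binding. Incubation stopped by glass-fiber filtration, bound radioactivity counted; IC50 for half-maximal binding inhibition estimated and Ki derived.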

[3] = Octanol-TAPSO partition coefficient, log D at pH 7.4 by spectrophotometry; format: physicochemical; conditions: octanol/TAPSO buffer
In short: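 Spectrophotometric log D in 1-octanol/50 mM TAPSO buffer, pH 7.4, containing 5% (v/v) DMSO.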

[4] = molecular target: Somatostatin receptor type 4 (Homo sapiens, UniProt P31391); test: Displacement of SST14 from human recombinant SST4 receptor; in short: as §1
Sequence of Somatostatin receptor type 4 (P31391 whole entry): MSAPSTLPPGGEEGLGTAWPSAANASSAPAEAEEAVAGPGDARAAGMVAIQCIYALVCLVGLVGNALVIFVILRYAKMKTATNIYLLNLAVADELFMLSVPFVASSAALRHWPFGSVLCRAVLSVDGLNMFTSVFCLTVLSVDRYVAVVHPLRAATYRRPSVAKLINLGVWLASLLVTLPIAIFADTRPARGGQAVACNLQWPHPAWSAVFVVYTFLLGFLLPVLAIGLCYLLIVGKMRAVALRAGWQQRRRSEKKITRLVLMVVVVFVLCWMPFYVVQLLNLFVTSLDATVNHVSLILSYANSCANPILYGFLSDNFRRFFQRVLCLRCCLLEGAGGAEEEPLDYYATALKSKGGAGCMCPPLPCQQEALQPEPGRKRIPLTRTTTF

Histamine H1 receptor = Histamine H1 receptor (Homo sapiens, UniProt P35367); test: Binding affinity to human histamine H1 receptor
Sequence of Histamine H1 receptor (P35367 whole entry): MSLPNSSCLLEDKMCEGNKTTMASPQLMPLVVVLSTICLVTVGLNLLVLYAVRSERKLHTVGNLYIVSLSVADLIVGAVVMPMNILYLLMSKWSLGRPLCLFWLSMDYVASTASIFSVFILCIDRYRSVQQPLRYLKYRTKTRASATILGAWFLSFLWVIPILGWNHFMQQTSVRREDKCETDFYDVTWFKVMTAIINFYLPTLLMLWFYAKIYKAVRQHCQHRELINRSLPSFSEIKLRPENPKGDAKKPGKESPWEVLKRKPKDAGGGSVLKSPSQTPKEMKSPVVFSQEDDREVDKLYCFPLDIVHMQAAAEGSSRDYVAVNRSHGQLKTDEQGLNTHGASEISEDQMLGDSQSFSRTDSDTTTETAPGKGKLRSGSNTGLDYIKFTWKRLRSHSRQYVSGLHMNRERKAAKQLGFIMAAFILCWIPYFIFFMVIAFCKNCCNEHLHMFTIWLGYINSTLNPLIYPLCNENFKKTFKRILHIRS

[5] = molecular target: Somatostatin receptor type 2 (Homo sapiens, UniProt P30874); test: Displacement of SST14 from human recombinant SST2 receptor; in short: as §1
Sequence of Somatostatin receptor type 2 (P30874 whole entry): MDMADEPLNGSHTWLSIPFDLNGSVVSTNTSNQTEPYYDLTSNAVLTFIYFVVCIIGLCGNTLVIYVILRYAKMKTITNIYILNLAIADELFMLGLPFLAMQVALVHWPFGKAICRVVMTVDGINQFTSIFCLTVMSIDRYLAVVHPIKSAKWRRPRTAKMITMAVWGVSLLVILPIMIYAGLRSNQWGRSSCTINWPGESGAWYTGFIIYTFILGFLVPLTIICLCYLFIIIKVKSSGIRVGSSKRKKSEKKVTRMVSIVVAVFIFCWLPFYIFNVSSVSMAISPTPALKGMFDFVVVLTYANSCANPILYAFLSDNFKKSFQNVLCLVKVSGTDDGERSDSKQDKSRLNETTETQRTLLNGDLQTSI

Homo sapiens = organism: Homo sapiens; test: Selectivity ratio of Ki for human histamine H1 receptor to Ki for human SST5 receptor
[6] = molecular target: 5-hydroxytryptamine receptor 2B (Homo sapiens, UniProt P41595); test: Binding affinity to human 5HT2B receptor
Sequence of 5-hydroxytryptamine receptor 2B (P41595 whole entry): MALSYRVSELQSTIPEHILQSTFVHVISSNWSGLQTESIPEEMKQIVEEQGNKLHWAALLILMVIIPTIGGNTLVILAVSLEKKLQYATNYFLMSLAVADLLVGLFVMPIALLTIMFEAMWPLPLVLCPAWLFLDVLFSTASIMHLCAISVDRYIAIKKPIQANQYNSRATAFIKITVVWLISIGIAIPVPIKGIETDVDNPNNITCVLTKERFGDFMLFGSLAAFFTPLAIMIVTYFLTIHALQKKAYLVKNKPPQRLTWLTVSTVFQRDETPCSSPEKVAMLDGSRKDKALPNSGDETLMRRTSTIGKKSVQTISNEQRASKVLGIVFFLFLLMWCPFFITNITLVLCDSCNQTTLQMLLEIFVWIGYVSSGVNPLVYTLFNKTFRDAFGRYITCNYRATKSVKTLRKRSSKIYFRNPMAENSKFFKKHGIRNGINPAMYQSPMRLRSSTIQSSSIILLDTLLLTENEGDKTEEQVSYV

[7] = molecular target: Somatostatin receptor type 3 (Homo sapiens, UniProt P32745); test: Displacement of SST14 from human recombinant SST3 receptor; in short: as §1
Sequence of Somatostatin receptor type 3 (P32745 whole entry): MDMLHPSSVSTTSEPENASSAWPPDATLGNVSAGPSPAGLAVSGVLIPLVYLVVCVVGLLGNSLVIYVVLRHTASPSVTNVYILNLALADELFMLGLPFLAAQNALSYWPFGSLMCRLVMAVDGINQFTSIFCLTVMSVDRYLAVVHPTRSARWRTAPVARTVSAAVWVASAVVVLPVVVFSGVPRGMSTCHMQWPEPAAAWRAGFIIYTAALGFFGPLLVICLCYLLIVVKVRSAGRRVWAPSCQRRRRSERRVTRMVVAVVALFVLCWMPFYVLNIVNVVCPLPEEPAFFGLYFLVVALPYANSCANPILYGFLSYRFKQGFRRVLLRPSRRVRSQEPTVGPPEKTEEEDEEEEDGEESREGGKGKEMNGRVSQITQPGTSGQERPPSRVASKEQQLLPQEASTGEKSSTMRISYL

[8] = molecular target: T1, Somatostatin receptor type 5 (Homo sapiens, UniProt P35346); test: Displacement of SST14 from human recombinant SST5 receptor expressed in CHO cells by radioligand binding assay; format: cell-based; in short: as §1
T1 sequence (P35346 whole entry): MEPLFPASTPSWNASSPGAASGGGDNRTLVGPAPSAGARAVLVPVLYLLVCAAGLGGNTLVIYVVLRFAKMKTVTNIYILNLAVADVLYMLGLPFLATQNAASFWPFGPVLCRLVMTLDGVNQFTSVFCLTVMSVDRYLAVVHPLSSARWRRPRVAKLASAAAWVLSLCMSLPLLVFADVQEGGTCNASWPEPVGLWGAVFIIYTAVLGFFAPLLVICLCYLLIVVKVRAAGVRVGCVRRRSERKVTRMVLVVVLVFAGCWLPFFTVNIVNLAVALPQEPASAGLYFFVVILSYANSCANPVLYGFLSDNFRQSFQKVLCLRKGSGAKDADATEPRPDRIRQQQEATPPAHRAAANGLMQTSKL

[9] = sPermeability by PAMPA; format: ADME; conditions: read-out: permeability
In short: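 Parallel artificial membrane permeation; Pe categorized as low (<0.1), medium (0.1–1.0) or high (>1.0).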

[10] = Dissociation constant, pKa by spectrophotometry; format: physicochemical
[11] = Terminal half-life in Wistar rat administered as single dose; format: ADME, organism-based; conditions: in vivo, read-out: beta t1/2 (converted)
[12] = Oral bioavailability in Wistar rat administered as single dose; format: ADME, organism-based; conditions: in vivo
[13] = Volume of distribution at steady state in Wistar rat administered as single dose; format: ADME, organism-based; conditions: in vivo, read-out: Vdss
[14] = Clearance in Wistar rat administered as single dose; format: ADME, organism-based; conditions: in vivo
hERG (KCNH2) = hERG (KCNH2) (Homo sapiens, UniProt Q12809); test: (§2) Inhibition of human ERG expressed in CHO cells by patch clamp technique; format: cell-based; conditions: human, CHO cells expressing human ERG
[15] = molecular target: Voltage-gated inwardly rectifying potassium channel KCNH2 (Homo sapiens, UniProt Q12809); test: as §2; format: cell-based
Sequence of Voltage-gated inwardly rectifying potassium channel KCNH2 (Q12809 whole entry): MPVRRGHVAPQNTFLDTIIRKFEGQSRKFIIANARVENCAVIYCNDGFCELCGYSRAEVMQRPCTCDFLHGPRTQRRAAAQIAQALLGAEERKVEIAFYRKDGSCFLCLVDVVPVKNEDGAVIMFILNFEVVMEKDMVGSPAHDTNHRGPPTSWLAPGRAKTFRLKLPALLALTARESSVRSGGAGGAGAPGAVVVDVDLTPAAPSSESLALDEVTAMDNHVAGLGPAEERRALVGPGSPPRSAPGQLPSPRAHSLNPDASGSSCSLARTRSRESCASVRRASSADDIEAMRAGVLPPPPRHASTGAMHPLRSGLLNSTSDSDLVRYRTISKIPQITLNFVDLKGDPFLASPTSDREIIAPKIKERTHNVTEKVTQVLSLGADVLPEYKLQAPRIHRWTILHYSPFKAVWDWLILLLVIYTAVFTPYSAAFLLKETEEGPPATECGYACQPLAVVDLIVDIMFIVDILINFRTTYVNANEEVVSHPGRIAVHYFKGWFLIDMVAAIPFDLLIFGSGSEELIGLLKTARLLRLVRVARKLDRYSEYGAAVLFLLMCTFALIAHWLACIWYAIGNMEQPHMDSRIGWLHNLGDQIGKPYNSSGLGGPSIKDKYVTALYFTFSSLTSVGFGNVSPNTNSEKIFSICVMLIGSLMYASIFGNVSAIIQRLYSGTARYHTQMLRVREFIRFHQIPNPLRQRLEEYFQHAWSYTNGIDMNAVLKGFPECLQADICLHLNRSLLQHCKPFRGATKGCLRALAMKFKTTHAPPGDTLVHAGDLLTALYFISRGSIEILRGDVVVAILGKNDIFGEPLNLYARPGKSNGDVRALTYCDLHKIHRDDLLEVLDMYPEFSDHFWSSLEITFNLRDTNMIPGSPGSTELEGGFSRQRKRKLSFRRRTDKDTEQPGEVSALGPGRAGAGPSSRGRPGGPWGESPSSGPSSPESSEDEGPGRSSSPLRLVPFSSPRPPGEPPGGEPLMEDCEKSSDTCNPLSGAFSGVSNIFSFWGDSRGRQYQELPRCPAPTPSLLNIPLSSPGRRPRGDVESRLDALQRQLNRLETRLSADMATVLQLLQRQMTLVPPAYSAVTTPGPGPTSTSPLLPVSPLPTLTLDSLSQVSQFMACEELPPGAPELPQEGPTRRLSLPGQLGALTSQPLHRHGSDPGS

[16] = molecular target: T1, Somatostatin receptor type 5; test: Antagonist activity at human SST5 receptor expressed in CHO cells assessed as inhibition of forskolin-induced cAMP release by TR-FRET assay; format: functional, cell-based
In short: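 Transfected cells incubated with forskolin, 0.15 nM SST-14 and test compound at varying concentrations; cellular cAMP measured by FRET-based assay. IC50 taken as concentration half-maximally reversing the SST-14 effect, read from concentration-versus-cAMP curves.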

SMILES | solubility [1] [µg/mL] | Ki [2] [µM] | logD [3] | Ki [4] [µM] | Ki (Histamine H1 receptor) [µM] | Ki [5] [µM] | Ratio Ki (Homo sapiens) | Ki [6] [µM] | Ki [7] [µM] | Ki [8] [µM] | Papp [9] [×10⁻⁶ cm/s] | pKa [10] | half-life [11] [h] | bioavailability [12] [%] | Vd [13] [L/kg] | clearance [14] [mL/min/kg] | IC50 (hERG (KCNH2)) [µM] | IC50 [15] [µM] | IC50 [16] [µM]
CCOc1cc(CN2CCC(Nc3nc4cc(NC(=O)C5CCC5)ccc4o3)CC2)ccc1OC | > 638 | 4.95 | 2.64 | > 10 | 0.923 | > 10 | 5.1 | > 10 | > 10 | 0.182 | 1.1 |  |  |  |  |  |  |  | 
CCOc1cc(CN2CCC(Nc3nc4cc(S(N)(=O)=O)ccc4o3)CC2)ccc1OC | > 614 |  | 1.51 | > 10 | 0.52 | > 10 | 1 |  | > 10 | 0.529 | 1.64 | 8.05 | 1.7 | 4 | 8.2 | 103 | 3.5 |  | 
CCOc1cc(CN2CCC(Nc3nc4ccccc4o3)CC2)ccc1OC |  |  |  | > 10 |  | > 10 | 5.2 | 0.041 | > 10 |  |  | 8.3 | 0.7 | 6 | 4.1 | 84 | < 0.1 |  | 
CCOc1cc(CN2CCC(Nc3nc4cc(C(=O)O)ccc4o3)CC2)cc(OCC)c1Cl | 14 (≈ 29.5 µM) | 4.5 | 1.82 | > 10 |  | > 10 | > 200 |  | > 10 | 0.003 | 2.09 |  | 4.9 | 12 | 1.8 | 18 |  | > 10 | 
CCOc1cc(CN2CCC(Nc3nc4cc(Cl)c(S(N)(=O)=O)cc4o3)CC2)ccc1F | 32 (≈ 66.3 µM) |  | 2.78 | > 10 | 1.37 | > 10 | 5.5 | > 10 | > 10 | 0.252 | 2.45 | 7.61 |  |  |  |  |  |  | 
CCOc1cc(CN2CCC(Nc3nc4cc(S(N)(=O)=O)ccc4o3)CC2)cc(OCC)c1N | 335 (≈ 684 µM) | 1.75 | 1.62 |  | 2.6 |  | 200 |  |  |  |  | 8.28 |  |  |  |  |  |  | 
CCOc1cc(CN2CCC(Nc3nc4cc(C(N)=O)ccc4o3)CC2)cc(OCC)c1F | 148 (≈ 324 µM) |  | 2.96 | > 10 |  | > 10 |  |  | > 10 | 0.008 | 1.61 | 7.72 | 2.5 | 38 | 3.3 | 28 |  | 0.43 | 
CCOc1cc(CN2CCC(Nc3nc4ccc(C(=O)O)cc4o3)CC2)ccc1Cl | 7 (≈ 16.3 µM) | > 10 | 1.39 | > 10 |  | > 10 |  |  | > 10 | 0.023 | 3.6 |  | 3.1 | 57 | 4.3 | 27 |  | > 10 | 0.098
CCOc1cc(CN2CCC(Nc3nc4ccc(C(=O)O)cc4o3)CC2)cc(OCC)c1F | 6 (≈ 13.1 µM) | > 10 | 1.33 | > 10 |  | > 10 |  |  | > 10 | 0.018 | 2.89 |  | 2.4 | 39 | 1.5 | 20 |  |  | 0.072
CCOc1cc(CN2CCC(Nc3nc4ccccc4o3)CC2)ccc1Cl | 44 (≈ 114 µM) |  | 3.44 | > 10 | 0.266 | > 10 | 2.4 | 0.074 | > 10 |  | 0.49 | 7.63 |  |  |  |  |  |  | 
CCOc1cc(CN2CCC(Nc3nc4ccccc4o3)CC2)cc(OC2CCOCC2)c1 | 212 (≈ 469 µM) |  | 3.02 | > 10 | 3.6 | > 10 | 18 | 0.094 | > 10 | 0.199 | 2.05 | 7.76 |  |  |  |  |  |  | 
